# Laboratory results as given in ChEMBL document CHEMBL5223179, “Phenyl Dihydrouracil: An Alternative Cereblon Binder for PROTAC Design” (ACS Med Chem Lett, 2023).
# Active and inactive are the calls of the source. No cut-off for these calls is given here.
# How the values were obtained:
# [1] = biological target: T1, Tyrosine-protein kinase Lck (Homo sapiens, UniProt P06239); experiment: Induction of HiBiT-tagged LCK degradation in human KOPT-K1 cells after 4 hrs by microplate reader analysis; format: cell-based
# Target sequence in this assay (P06239 whole entry): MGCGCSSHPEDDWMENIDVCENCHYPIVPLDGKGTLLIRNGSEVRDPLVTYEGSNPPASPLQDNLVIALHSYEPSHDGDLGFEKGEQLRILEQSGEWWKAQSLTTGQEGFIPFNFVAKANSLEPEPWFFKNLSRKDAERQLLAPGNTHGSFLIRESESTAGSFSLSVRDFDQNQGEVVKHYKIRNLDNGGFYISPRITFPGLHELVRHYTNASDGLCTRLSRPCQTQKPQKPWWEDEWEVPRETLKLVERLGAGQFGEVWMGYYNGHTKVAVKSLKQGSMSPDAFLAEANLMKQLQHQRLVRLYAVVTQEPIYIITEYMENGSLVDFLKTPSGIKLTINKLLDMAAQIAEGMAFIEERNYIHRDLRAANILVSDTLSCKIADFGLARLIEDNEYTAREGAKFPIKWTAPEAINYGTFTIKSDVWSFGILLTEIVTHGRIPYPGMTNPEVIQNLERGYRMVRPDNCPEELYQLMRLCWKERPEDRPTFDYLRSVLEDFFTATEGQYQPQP
# [2] = biological target: T1, Tyrosine-protein kinase Lck; experiment: Induction of LCK degradation in human KOPT-K1 cells after 4 hrs by immunoblotting analysis; format: cell-based
# Target sequence in this assay (P06239 whole entry): as above
# [3] = test system: KOPTK1; experiment: Cytotoxicity against human KOPT-K1 cells incubated for 72 hrs by Celltiter-Glo assay; format: functional; conditions: for CC50: read-out: LC50 (the source's name)
# Method in brief: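 Human T-ALL KOPT-K1 cells treated with compounds for 72 h. Viability measured by CellTiter-Glo. LC50 fitted from dose-response data, reported as the mean of three independent experiments ± SD.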
# [4] = biological target: T1, Tyrosine-protein kinase Lck; experiment: Induction of LCK degradation in human KOPT-K1 cells assessed as maximum degradation after 4 hrs by immunoblotting analysis relative to control; format: cell-based
# Method in brief: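 KOPT-K1 cells were treated with increasing concentrations of compound for 4 h. Endogenous LCK was assessed by immunoblot. Degradation was calculated from quantified band intensities, and DC50 from the average of three independent experiments.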
# Target sequence in this assay (P06239 2-509 limits assumed): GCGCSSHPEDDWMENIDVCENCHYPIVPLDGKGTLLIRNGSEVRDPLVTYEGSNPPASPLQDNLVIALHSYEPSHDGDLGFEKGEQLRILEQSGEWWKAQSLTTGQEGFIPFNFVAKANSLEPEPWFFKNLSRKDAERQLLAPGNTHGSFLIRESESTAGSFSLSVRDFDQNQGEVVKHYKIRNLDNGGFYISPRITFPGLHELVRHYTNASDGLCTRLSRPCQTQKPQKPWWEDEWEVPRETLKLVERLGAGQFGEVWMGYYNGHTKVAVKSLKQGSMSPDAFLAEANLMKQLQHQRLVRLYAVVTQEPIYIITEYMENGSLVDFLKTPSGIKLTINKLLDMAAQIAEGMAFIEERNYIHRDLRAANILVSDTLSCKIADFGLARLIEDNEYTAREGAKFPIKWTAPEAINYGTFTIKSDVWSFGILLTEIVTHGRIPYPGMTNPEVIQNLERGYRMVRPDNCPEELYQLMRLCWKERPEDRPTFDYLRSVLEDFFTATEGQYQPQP
# [5] = Metabolic stability in mouse liver microsomes assessed as clearance measured upto 240 mins in presence of NADPH regenerating system by LC-MS/MS analysis; format: ADME, Microsome; conditions: 4 h
# [6] = test system: KOPTK1; experiment: Cytotoxicity against human KOPT-K1 cells incubated for 24 hrs by Celltiter-Glo assay; format: functional; conditions: read-out: LC50 (the source's name)
# Method in brief: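 KOPT-K1 human T-ALL cells exposed to compound for 24 h. Viability read by CellTiter-Glo luminescence. LC50 derived from concentration-response curves.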
# [7] = biological target: DNA-binding protein Ikaros (Homo sapiens) (UniProt Q13422); experiment: Induction of IKZF1 degradation in human KOPT-K1 cells upto 100 nM incubated for 4 hrs by immunoblotting analysis; format: cell-based
# Method in brief: (§1)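 KOPT-K1 cells were treated with compound at concentrations up to 100 nM. Endogenous GSPT1, IKZF1 and CK1α abundance was assessed by immunoblotting.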
# [8] = biological target: Casein kinase I isoform alpha (Homo sapiens) (UniProt P48729); experiment: Induction of CK1alpha degradation in human KOPT-K1 cells upto 100 nM incubated for 4 hrs by immunoblotting analysis; format: cell-based; method in brief: as §1
# [9] = biological target: Eukaryotic peptide chain release factor GTP-binding subunit ERF3A (Homo sapiens) (UniProt P15170); experiment: Induction of GSPT1 degradation in human KOPT-K1 cells upto 100 nM incubated for 4 hrs by immunoblotting analysis; format: cell-based; method in brief: as §1
# [10] = Chemical stability of compound in human KOPT-K1 cell culture media assessed as half life incubated upto 48 hrs; format: physicochemical
# Method in brief: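 Compound stability followed in KOPT-K1 cell culture medium over time; half-life derived from the remaining compound.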
# [11] = Permeability in human Caco-2 cells after 2 hrs by UPLC/MS analysis; format: ADME, cell-based; conditions: caco-2, 2 h
# [12] = biological target: Eukaryotic peptide chain release factor GTP-binding subunit ERF3A (Homo sapiens) (UniProt P15170); experiment: Induction of HiBiT-tagged GSPT1 degradation in HEK293T cells upto 10 uM incubated for 4 hrs; format: cell-based
# Method in brief: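 HiBiT-tagged GSPT1 in HEK293T cells was measured after compound exposure at concentrations up to 10 μM.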
# [13] = biological target: Protein cereblon/DNA damage-binding protein 1 (Homo sapiens, UniProt Q96SW2); experiment: Displacement of Cy5-O-Len from 6His-tagged CRBN/DDB1 (unknown origin) incubated for 1 hr under dark condition by fluorescence polarization assay; format: protein assay
# [14] = Metabolic stability in mouse liver microsomes assessed as half life measured upto 240 mins in presence of NADPH regenerating system by LC-MS/MS analysis; format: ADME, Microsome
# Eukaryotic peptide chain release factor GTP-binding subunit ERF3A (Homo sapiens), sequence (P15170 whole entry): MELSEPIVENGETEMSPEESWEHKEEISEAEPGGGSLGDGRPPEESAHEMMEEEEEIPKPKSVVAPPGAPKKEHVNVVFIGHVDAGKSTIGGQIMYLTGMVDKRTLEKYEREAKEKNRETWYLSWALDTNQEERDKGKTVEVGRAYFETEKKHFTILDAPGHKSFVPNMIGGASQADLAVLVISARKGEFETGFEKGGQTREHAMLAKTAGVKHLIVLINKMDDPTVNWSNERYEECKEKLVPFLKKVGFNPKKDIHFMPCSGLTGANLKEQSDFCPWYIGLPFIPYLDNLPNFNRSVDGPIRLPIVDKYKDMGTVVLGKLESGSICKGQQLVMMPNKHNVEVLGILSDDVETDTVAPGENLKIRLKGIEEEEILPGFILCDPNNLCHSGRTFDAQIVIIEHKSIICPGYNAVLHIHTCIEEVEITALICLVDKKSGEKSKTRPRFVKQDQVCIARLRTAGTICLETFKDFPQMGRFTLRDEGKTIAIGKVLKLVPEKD
# DNA-binding protein Ikaros (Homo sapiens), sequence (Q13422 whole entry): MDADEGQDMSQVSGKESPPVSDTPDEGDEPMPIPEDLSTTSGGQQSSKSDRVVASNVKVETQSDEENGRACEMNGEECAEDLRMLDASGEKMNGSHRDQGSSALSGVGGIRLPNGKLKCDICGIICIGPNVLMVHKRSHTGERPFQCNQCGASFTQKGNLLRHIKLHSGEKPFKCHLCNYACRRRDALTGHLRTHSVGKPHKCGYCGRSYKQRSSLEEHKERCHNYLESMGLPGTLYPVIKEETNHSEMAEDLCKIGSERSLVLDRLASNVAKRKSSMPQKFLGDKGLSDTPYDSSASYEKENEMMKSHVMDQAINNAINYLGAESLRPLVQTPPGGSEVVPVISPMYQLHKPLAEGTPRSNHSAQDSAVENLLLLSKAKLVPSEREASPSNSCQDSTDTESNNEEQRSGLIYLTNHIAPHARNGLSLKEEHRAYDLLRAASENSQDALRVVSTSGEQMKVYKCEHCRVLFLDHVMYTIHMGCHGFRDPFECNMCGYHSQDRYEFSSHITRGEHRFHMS
# Casein kinase I isoform alpha (Homo sapiens), sequence (P48729 2-337 limits assumed): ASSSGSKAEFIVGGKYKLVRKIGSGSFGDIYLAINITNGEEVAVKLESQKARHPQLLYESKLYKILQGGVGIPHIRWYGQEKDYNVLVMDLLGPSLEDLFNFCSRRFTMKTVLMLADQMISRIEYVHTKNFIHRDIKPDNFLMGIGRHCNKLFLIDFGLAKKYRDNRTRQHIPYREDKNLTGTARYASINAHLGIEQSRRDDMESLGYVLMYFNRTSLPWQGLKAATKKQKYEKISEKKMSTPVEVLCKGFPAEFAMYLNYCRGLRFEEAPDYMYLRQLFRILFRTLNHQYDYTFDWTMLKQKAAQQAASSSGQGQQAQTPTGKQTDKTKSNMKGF
# Protein cereblon/DNA damage-binding protein 1, sequence (Q96SW2 whole entry): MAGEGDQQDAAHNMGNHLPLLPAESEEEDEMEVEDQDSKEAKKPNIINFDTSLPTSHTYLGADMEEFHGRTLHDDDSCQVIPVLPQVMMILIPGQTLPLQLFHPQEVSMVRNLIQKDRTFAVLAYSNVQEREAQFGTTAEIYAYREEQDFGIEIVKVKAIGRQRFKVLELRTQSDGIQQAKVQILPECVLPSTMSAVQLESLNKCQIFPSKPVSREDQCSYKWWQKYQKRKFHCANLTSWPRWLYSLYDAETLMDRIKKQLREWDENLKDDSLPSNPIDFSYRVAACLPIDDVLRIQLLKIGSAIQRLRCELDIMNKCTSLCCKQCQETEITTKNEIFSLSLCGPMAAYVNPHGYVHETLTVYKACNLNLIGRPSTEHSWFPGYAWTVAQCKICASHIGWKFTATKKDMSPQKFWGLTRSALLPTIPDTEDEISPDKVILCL
# Protein cereblon/DNA damage-binding protein 1, sequence (Q16531 whole entry, further chain): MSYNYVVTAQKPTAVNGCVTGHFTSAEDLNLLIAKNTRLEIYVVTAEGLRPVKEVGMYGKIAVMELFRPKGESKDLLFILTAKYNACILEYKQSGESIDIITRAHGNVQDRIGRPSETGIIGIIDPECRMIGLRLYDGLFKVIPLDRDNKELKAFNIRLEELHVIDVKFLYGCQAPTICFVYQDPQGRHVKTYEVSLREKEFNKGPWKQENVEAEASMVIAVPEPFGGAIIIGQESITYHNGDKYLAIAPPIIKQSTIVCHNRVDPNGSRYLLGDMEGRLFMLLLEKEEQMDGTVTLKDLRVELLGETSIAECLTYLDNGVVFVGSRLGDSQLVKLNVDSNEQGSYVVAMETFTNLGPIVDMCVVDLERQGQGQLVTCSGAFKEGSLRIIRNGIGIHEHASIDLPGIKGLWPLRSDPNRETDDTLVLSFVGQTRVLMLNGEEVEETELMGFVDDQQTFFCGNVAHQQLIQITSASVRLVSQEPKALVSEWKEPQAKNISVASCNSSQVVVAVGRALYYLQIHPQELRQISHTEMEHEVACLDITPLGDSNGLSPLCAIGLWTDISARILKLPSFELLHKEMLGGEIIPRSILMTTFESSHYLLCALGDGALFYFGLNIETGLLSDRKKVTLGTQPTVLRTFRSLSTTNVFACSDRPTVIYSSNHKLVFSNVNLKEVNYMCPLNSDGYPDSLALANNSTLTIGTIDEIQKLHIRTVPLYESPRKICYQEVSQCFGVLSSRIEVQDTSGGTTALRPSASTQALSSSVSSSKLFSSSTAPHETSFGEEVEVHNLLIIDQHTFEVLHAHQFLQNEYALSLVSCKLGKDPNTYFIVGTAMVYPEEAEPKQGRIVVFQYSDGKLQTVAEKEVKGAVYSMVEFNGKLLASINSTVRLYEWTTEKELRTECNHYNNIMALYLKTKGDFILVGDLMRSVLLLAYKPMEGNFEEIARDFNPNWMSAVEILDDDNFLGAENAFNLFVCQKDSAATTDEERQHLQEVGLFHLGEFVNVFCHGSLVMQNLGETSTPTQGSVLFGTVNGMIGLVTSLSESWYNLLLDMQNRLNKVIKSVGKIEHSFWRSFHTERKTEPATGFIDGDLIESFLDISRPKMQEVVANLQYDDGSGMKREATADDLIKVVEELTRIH
Compound,DC50 [1],Stability [5],CC50 [6],T1/2 [10],permeability [11],further results
Cc1nc(Nc2ncc(C(=O)Nc3c(C)cccc3Cl)s2)cc(N2CCN(CCCNC(=O)COc3ccc(N4CCC(=O)NC4=O)cc3)CC2)n1,15 nM,Unstable,28 nM,> 48 h,Impermeable,DC50 [2]: 8 nM; CC50 [3]: 0.005 nM; Emax [4]: 66%; Activity [7]: inactive; Activity [8]: inactive; Activity [9]: inactive
O=C1CCN(c2ccc(N3CCNCC3)cc2)C(=O)N1,,,,,,Activity [3]: inactive
Cc1nc(Nc2ncc(C(=O)Nc3c(C)cccc3Cl)s2)cc(N2CCN(CCCNC(=O)COc3cccc4c3C(=O)N(C3CCC(=O)NC3=O)C4=O)CC2)n1 (stereo not drawn),13 nM,Unstable,8 nM,13 h,Impermeable,Activity [12]: inactive; CC50 [3]: 10 nM; IC50 [13]: 1030 nM
Cc1nc(Nc2ncc(C(=O)Nc3c(C)cccc3Cl)s2)cc(N2CCN(CCCC(=O)N3CCN(c4ccc(N5CCC(=O)NC5=O)cc4)CC3)CC2)n1,,Unstable,37 nM,,Impermeable,Emax [4]: 98.4%; Activity [7]: inactive; Activity [8]: inactive; Activity [9]: inactive
Cc1nc(Nc2ncc(C(=O)Nc3c(C)cccc3Cl)s2)cc(N2CCN(CCCC(=O)N3CCN(c4ccc(C5CCC(=O)NC5=O)cc4)CC3)CC2)n1 (stereo not drawn),8 nM,Unstable,0.005 nM,,Impermeable,
O=C(O)COc1ccc(N2CCC(=O)NC2=O)cc1,,,,,,Activity [3]: inactive
Cc1nc(Nc2ncc(C(=O)Nc3c(C)cccc3Cl)s2)cc(N2CCN(CCO)CC2)n1.O [DASATINIB],,,,,,half-life [14]: 0.82 h
Cc1nc(Nc2ncc(C(=O)Nc3c(C)cccc3Cl)s2)cc(N2CCN(CCCNC(=O)COc3ccc(C4CCC(=O)NC4=O)cc3)CC2)n1 (stereo not drawn),6 nM,Unstable,0.24 nM,> 48 h,Impermeable,
